In the library only some 2.3% were active in any assay of this set; here they are far more common.
Rpn11 block – Rpn11 (PSMD14) deubiquitinase inhibitors, primary screen, biochemical, fluorescence polarization, uHTS; 26S proteasome non-ATPase regulatory subunit 14 (Homo sapiens), O00487; human 26S proteasome, Ub4-pepOG fluorescence polarization; 20S core pre-blocked with epoxomicin; inhibition, % at 20 µM; 360,000 tested, 0.59% active; AID 588493, 2011;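 active means inhibition at 20 µM, scaled to each plate's controls, above about 33%, limit read from the data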
Target sequence (O00487 whole entry, looked up): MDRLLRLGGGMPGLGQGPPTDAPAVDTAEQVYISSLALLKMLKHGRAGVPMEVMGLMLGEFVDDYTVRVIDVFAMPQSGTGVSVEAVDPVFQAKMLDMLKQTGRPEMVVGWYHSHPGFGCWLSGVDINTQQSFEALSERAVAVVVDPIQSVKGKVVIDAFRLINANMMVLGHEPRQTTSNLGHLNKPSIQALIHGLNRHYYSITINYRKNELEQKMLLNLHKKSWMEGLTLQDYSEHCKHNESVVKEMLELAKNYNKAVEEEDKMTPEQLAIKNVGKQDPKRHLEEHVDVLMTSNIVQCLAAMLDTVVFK
LMPTP block – LMPTP phosphatase inhibitors, primary screen, biochemical, fluorescence intensity, uHTS. Low molecular weight phosphotyrosine protein phosphatase (Homo sapiens), P24666. 360,000 tested, 0.22% active. recombinant LMPTP-A, OMFP fluorogenic substrate. inhibition, % at 20 µM. AID 651560, 2012;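 active means compounds that cut the enzyme signal by at least half of the control window in the single-dose screen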;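 further: plate controls were DMSO wells with enzyme plus substrate for no effect and substrate without enzyme for full effect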
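test system = LMPTP-A | amount = 0.625 nM LMPTP-A final | reagent = fluorogenic phosphatase substrate OMFP at 400 µM final | incubation = 50 min at room temperature | benchmarks = no-enzyme low control, uninhibited high control | medium = Bis-Tris pH 6.0, DTT, detergent | signal = fluorescence intensity of OMFP turnover product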
DNMT1 block – human DNMT1 methyltransferase inhibitors, primary screen, biochemical, molecular beacon, fluorescence, HinP1I cleavage, uHTS | inhibition (reported as % activation of signal), % at 10 µM | 360,000 tested, 0.83% active | AID 588458, 2011; in the data active means inhibition above about 50%
STEP inh – STEP phosphatase inhibitors, primary screen, biochemical, fluorescence intensity, uHTS. inhibition, % at 20 µM. recombinant STEP, OMFP fluorogenic substrate. AID 588621, 2011. 360,000 tested, 0.25% active. Tyrosine-protein phosphatase non-receptor type 5 (Homo sapiens), P54829;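 active means inhibition at 20 µM, scaled per plate between control wells, above about 37%, limit read from the data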;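 further: 0% = DMSO with enzyme and substrate and 100% = substrate only without enzyme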
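medium = Bis-Tris buffer pH 6.0, 2.5 mM DTT, 0.005% Tween 20 | test system = STEP (striatal-enriched tyrosine phosphatase) enzyme, cell-free | measure = normalized % inhibition | compound dosing = 20 µM, 1% DMSO | also added = 25 µM OMFP | schedule = reaction 20 min, ambient temperature | measured by = fluorescence read at 480 nm ex / 540 nm em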
Scp-1 inhibitor – Scp-1 phosphatase inhibitors, primary screen, biochemical, colorimetric, uHTS; Carboxy-terminal domain RNA polymerase II polypeptide A small phosphatase 1 (Homo …; Recombinant Scp1, phosphopeptide, malachite green phosphate absorbance; 340,000 tested, 0.88% active; inhibition, % at 20 µM; AID 493091, 2011;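 active means inhibition above about 50% at 20 µM, limit read from the data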;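 further: plate controls were DMSO wells with enzyme for no effect and wells lacking enzyme for full effect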
Target sequence (Q9GZU7 76-261 limits assumed): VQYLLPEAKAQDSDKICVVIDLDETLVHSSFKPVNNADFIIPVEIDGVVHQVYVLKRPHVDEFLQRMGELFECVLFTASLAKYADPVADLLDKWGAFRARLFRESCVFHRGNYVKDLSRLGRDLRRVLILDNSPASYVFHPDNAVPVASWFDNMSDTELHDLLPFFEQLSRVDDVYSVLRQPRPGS
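assay system = SCP-1 phosphatase catalytic domain, residues 76-261 | buffer or medium = 50 mM Tris acetate pH 5.5, 0.005% Tween-20, 10 mM MgCl2 | incubation = enzyme reaction 45 min at room temperature, colour 5 min, stabilisation 30 min | signal = Phosphate-binding colour reagent, absorbance read at 630 nm | measure = % inhibition at 20 µM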
SUMO1-SIM PPI – modulators of SUMO1 protein-protein interactions, primary screen, biochemical, uHTS; Small ubiquitin-related modifier 1 (Homo sapiens), P63165; SUMO1 binding to a labelled peptide, TR-FRET, 1 h; inhibition, % at 20 µM; 360,000 tested, 0.33% active; AID 602429, 2012; in the data active means inhibition above about 37%
Target sequence (P63165 whole entry, looked up): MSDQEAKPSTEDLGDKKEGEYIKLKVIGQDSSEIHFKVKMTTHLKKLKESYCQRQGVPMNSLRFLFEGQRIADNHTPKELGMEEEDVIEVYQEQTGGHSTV
DNMT1 confirm – DNMT1 methyltransferase inhibitor retest, confirmation, biochemical, molecular beacon, fluorescence, single concentration; shares compounds with DNMT1 block; DNMT1 molecular beacon HinP1I cleavage; inhibition, % at 10 µM; 2,300 tested, 8% active; AID 602385, 2012;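 active means average inhibition of at least 30% in the single-concentration confirmation test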
Beacon interf – counter-screen for DNMT1 inhibitors: spectral interference. shares compounds with DNMT1 block. DNMT1 molecular beacon spectral interference counterscreen, fluorescence 485/520. activation (fluorescence interference), % at 10 µM. 2,300 tested, 1% active. AID 602387;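 active means activation of at least 30% at 10 µM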;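 further: DNMT1 catalytic domain with a HinP1I cleavage step and a FAM/dabcyl DNA beacon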
Rpn11 confirm – Rpn11 (PSMD14) deubiquitinase inhibitors, confirmation, biochemical, fluorescence polarization, single concentration | shares compounds with Rpn11 block | purified human 26S proteasome, Ub4-pepOG fluorescence polarization; proteasome pretreated with epoxomicin | inhibition, % at 20 µM | 1,900 tested, 29% active | AID 602318, 2012
MMP-2 inh – MMP-2 enzyme inhibition, confirmation, counter-screen for RPN11 inhibitor project, biochemical, fluorescence, single concentration; shares compounds with Rpn11 block; recombinant MMP-2, FRET peptide cleavage fluorescence; inhibition, % at 20 µM; 1,900 tested, 4% active;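 further: human MMP-2 activated beforehand with APMA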
Thrombin inh – bovine thrombin protease inhibition, confirmation, counter-screen for Rpn11 inhibitor project, biochemical, fluorescence polarization, single concentration; shares compounds with Rpn11 block; bovine thrombin cleavage of Ub4-pepOG; inhibition, % at 20 µM; 1,900 tested, 13% active;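 active means mean inhibition at least 40% at 20 µM, or signal 3 deviations below plate average, so some actives read negative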;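 further: plate controls were thrombin with DMSO for no effect and buffer wells lacking thrombin for full effect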
The depositor's hits bear a star; · = not tested or not shown. Unless noted, no stated cut-off is given here; in the data, active means inhibition above about 40%; inactive means the rest.

SMILES | Rpn11 block | LMPTP block | DNMT1 block | STEP inh | Scp-1 inhibitor | SUMO1-SIM PPI | DNMT1 confirm | Beacon interf | others
CCn1c(O)c(C=Nc2ccc(S(N)(=O)=O)cc2)c(=O)n(CC)c1=S | · | -1 | -4 | -3 | -6 | -9 | · | ·
Cc1ccc(/C=C2\C(=O)NC(=S)N(c3cccc(F)c3)C2=O)o1 | · | 3 | 72* | 4 | 38 | 28 | 23 | 2
CC(=NCCC1=CCCCC1)c1c(O)[nH]c(=O)[nH]c1=O | -1 | -4 | 1 | -2 | 1 | -1 | · | ·
COC(=O)c1c(N)n(Cc2ccc(OC)cc2)c2nc3ccccc3nc12 | 5 | 6 | 70* | -2 | -2 | 31 | 1 | 0
O=C1NC(=O)N(c2ccccc2)C(=O)/C1=C/C=C/c1ccco1 | 52* | 0 | 65* | 5 | 26 | 2 | 7 | 3 | Rpn11 confirm=13;MMP-2 inh=21;Thrombin inh=5
Brc1ccc2c(c1)-n1nncc1CN(CC1CCCCC1)C2 | -4 | 0 | -3 | 3 | · | 11 | · | ·
Nc1c(C(=O)OCC2CCCO2)c2nc3ccccc3nc2n1Cc1cccs1 (configuration not stated) | 8 | 6 | 73* | -1 | 6 | 34 | 0 | 2
CS(=O)(=O)c1ccc(C2=C(CNC(=O)c3ccc([N+](=O)[O-])cc3)[C@H]3CC[C@@H](C2)N3CCOc2ccccc2)cc1 | -9 | 0 | -6 | -1 | · | -32 | · | ·
CN(C)c1ccc(CCN2CCOCC2)cc1 | 6 | 0 | 1 | -1 | -3 | 3 | · | ·
COc1ccc(CCC(=O)N2CCC3(CC2)OCCO3)cc1 | -2 | -1 | 2 | 1 | -4 | 3 | · | ·
CC(N)Cc1c[nH]c2ccc(O)cc12 (configuration not stated) | 6 | -1 | 76* | 1 | -14 | -1 | 1 | 3
COCCOC(=O)c1c(N)n(Cc2ccco2)c2nc3ccccc3nc12 | -14 | 2 | 66* | 2 | -1 | 49* | 0 | 2
Cc1ccccc1N1CCN(C2CCCN(C(=O)COc3ccccc3)C2)CC1 (configuration not stated) | 1 | 0 | 1 | -2 | -8 | 2 | · | ·
Clc1ccc(-c2nc3ccc(Cl)cn3c2CN2CCOCC2)cc1 | -4 | 0 | 73* | 0 | -3 | 15 | 2 | 5
CC(C)OC(=O)c1c(N)n(Cc2ccco2)c2nc3ccccc3nc12 | 1 | -2 | -14 | 2 | -5 | 4 | · | ·
CCc1ccc(N2C(=O)NC(=O)/C(=C\c3cc(C)n(-c4cc(C(=O)O)cc(C(=O)O)c4)c3C)C2=O)cc1 | -1 | -1 | 73* | 13 | 36 | 18 | 4 | 3
CCN1C(=O)/C(=C/c2ccc3c(c2)CCN3CCCCl)C(=O)NC1=S | 6 | 13 | 102* | 9 | 2 | 15 | 14 | 6
CN1CCN(c2ccc(/C=C3\C(=O)NC(=S)N(c4cccc(Br)c4)C3=O)o2)CC1 | · | 7 | -5 | -13 | -7 | -117 | · | ·
O=C1NC(=O)N(Cc2ccc(F)cc2)C(=O)/C1=C\c1ccoc1 | · | 11 | 88* | 15 | 64* | 33 | 3 | -1
CC(C)(C)N1C(=O)NC(=O)/C(=C\c2ccc3c(c2)CCN3CCCCl)C1=O | · | 1 | -9 | 2 | 5 | -13 | · | ·
O=C1NC(=S)N(C2CC2)C(=O)/C1=C/c1ccc2c(c1)CCN2CCCCl | 13 | 7 | 87* | 1 | 4 | 17 | 11 | 2
Cc1cc(/C=C2\C(=O)NC(=O)N(Cc3ccco3)C2=O)c(C)n1-c1ccc(O)cc1 | 34 | 7 | 73* | -2 | 21 | 14 | 6 | 2
Cc1cc(/C=C2\C(=O)NC(=O)N(Cc3ccco3)C2=O)c(C)n1-c1ccc(C(=O)O)cc1 | 38 | 10 | 86* | 8 | 61* | 9 | 8 | -1
Cc1ccc(CN2Cc3ccc(Br)cc3-n3nncc3C2)cc1 | 4 | -1 | 13 | 2 | · | 3 | · | ·
C[C@]12CC[C@H](OC(=O)CCC(=O)O)CC1=CCC1C2CC[C@@]2(C)C1CC[C@@H]2OC(=O)CCC(=O)O (some centres not stated) | -3 | 1 | 0 | -3 | -5 | 31 | · | ·
COC(=O)C1=C(c2ccc(S(C)(=O)=O)cc2)C[C@@H]2CC[C@H]1N2C(=O)N1CCOCC1 | -3 | -1 | 67* | 0 | -7 | 4 | 1 | 0
O=C1NCN(c2ccccc2)C12CCN(C(c1ccnc3ccccc13)c1nnnn1C1CCCC1)CC2 (configuration not stated) | 8 | 2 | -7 | 2 | · | -3 | · | ·
COC(=O)C1=C(c2cccc(OCc3ccccc3)c2)C[C@@H]2CC[C@H]1N2C(=O)NCc1ccc([N+](=O)[O-])cc1 | 6 | 7 | -11 | 2 | -24 | -3 | · | ·
O=C(CCc1nc(-c2ccccc2F)no1)N1CCC2(CC1)OCCO2 | 2 | -1 | 58* | -1 | -9 | -2 | 0 | 0
Cc1ccc2c(C)c3ccc4ccccc4c3c[n+]2c1 | 1 | 8 | -39 | -1 | 4 | -15 | · | ·

Bioassay records (PubChem BioAssay)
